Laboratory results taken from ChEMBL document CHEMBL2417552, “Screen of pseudopeptidic inhibitors of human sirtuins 1-3: two lead compounds with antiproliferative effects in cancer cells” (J Med Chem, 2013).
The source made the active and inactive calls. The rule behind the calls is not given here.

How the values were obtained:
[1] = target: T1, NAD-dependent protein deacetylase sirtuin-2 (Homo sapiens, UniProt Q8IXJ6); experiment: Inhibition of human recombinant GST-tagged SIRT2 using KI179 as substrate preincubated for 5 mins followed by enzyme addition measured after 1 hr by fluorescence assay
T1 sequence (Q8IXJ6 whole entry): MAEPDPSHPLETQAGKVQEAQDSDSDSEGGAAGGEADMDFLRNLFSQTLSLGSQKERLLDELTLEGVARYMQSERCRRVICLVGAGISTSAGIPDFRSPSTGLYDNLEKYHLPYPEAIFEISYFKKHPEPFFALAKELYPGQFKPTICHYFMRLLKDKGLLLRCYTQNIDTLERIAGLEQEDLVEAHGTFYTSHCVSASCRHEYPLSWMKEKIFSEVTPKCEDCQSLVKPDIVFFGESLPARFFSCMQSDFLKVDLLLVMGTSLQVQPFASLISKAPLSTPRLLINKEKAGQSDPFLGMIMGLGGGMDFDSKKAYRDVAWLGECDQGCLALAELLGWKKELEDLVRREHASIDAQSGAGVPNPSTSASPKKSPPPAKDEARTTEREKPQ
How it was run: (§1)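 Fluor de Lys deacetylation assay. […] Mix preincubated 5 min at room temperature, started with enzyme, run 1 h at 37°C. Developer with 2 mM nicotinamide then added for 45 min at 37°C before fluorescence reading.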

MCF7 [2] = experiment: Effect on alpha-tubulin acetylation in human MCF7 cells at 50 uM after 6 to 18 hrs by Western blotting analysis; format: functional, cell-based
How it was run: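 MCF-7 cells seeded 24 h ahead, treated for 6 or 18 h, then lysed in M-PER. Lysates run on SDS-PAGE, transferred to nitrocellulose and probed with mouse monoclonal anti-acetylated α-tubulin and anti-total α-tubulin. Detection with peroxidase anti-mouse secondary and ECL Plus.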

MCF7 [3] = experiment: Cytotoxicity against human MCF7 cells at 50 uM by LDH assay; format: functional, cell-based
[4] = target: T2, NAD-dependent protein deacetylase sirtuin-1 (Homo sapiens) (UniProt Q96EB6); experiment: Inhibition of SIRT1 in etoposide-induced human ARPE19 cells assessed as increase in p53 acetylation at Lys382 at 20 uM after 5 hrs by Western blotting analysis; format: cell-based
T2 sequence (whole entry): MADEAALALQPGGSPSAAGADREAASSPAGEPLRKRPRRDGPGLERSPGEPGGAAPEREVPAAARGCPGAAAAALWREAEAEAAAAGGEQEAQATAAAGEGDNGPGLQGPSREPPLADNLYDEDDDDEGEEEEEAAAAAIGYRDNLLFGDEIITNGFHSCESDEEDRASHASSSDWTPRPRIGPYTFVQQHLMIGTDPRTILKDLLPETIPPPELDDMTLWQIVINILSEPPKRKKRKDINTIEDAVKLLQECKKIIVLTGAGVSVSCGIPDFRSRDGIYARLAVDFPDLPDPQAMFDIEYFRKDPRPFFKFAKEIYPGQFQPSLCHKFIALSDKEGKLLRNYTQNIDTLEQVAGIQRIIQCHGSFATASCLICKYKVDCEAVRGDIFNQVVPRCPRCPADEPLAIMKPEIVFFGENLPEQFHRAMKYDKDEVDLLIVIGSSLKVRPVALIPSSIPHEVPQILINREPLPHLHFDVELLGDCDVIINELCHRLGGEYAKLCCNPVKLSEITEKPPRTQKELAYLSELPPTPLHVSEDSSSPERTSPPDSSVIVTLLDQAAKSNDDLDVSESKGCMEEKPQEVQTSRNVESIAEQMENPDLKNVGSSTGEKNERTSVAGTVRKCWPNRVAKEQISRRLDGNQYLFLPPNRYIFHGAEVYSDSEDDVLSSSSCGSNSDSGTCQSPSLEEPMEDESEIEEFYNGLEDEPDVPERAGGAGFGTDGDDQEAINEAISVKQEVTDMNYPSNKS
How it was run: (§2)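 ARPE-19 or SH-SY5Y cells seeded 24 h ahead, then given 20 μM compound and 100 μM etoposide together for 5 h before harvest. Acetylated p53 detected by Western blot. Mean ± SEM of 2 independent experiments.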

[5] = target: T3, NAD-dependent protein deacetylase sirtuin-3, mitochondrial (Homo sapiens, UniProt Q9NTG7); experiment: Inhibition of human recombinant His-tagged SIRT3 using KI179 as substrate preincubated for 5 mins followed by enzyme addition measured after 1 hr by fluorescence assay
T3 sequence (Q9NTG7 whole entry): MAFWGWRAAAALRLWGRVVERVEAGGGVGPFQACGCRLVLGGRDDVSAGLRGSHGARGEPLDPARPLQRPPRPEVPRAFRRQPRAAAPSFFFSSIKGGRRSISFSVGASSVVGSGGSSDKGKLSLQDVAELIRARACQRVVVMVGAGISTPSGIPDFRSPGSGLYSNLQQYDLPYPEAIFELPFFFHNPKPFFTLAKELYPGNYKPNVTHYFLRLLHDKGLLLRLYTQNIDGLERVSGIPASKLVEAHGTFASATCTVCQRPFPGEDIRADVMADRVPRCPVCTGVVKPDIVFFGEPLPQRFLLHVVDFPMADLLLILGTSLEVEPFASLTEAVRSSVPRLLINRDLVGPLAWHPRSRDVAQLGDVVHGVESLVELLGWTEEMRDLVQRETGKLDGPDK

[6] = target: T2, NAD-dependent protein deacetylase sirtuin-1 (Homo sapiens); experiment: Inhibition of SIRT1 in etoposide-induced human MCF7 cells assessed as increase in p53 acetylation at Lys382 at 50 uM after 5 hrs by Western blotting analysis; format: cell-based
How it was run: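 MCF-7 cells seeded 24 h ahead, then given 50 μM compound and 100 μM etoposide together for 5 h before harvest. Acetylated p53 detected by Western blot; run once per compound.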

[7] = Cytotoxicity against human SH-SY5Y cells at 20 uM by LDH assay; format: cell-based
[8] = Cytotoxicity against human ARPE19 cells at 20 uM by LDH assay; format: cell-based; conditions: arpe-19, 20 µM
[9] = target: T4, NAD-dependent protein deacetylase sirtuin-3, mitochondrial (Homo sapiens) (UniProt Q9NTG7); conditions: at 50 µM
T4 sequence (whole entry): T3 sequence (Q9NTG7 whole entry)

[10] = target: T2, NAD-dependent protein deacetylase sirtuin-1 (Homo sapiens); conditions: at 50 µM
[11] = target: T5, NAD-dependent protein deacetylase sirtuin-1 (Homo sapiens, UniProt Q96EB6); experiment: Inhibition of human recombinant GST-tagged SIRT1 using KI177 as substrate preincubated for 5 mins followed by enzyme addition measured after 1 hr by fluorescence assay; how it was run: as §1
T5 sequence (Q96EB6 whole entry): T2 sequence (whole entry)

[12] = target: T2, NAD-dependent protein deacetylase sirtuin-1 (Homo sapiens); experiment: Inhibition of SIRT1 in etoposide-induced human SH-SY5Y cells assessed as increase in p53 acetylation at Lys382 at 20 uM after 5 hrs by Western blotting analysis; format: cell-based; how it was run: as §2
[13] = target: T6, NAD-dependent protein deacetylase sirtuin-2 (Homo sapiens) (UniProt Q8IXJ6); experiment: Inhibition of human recombinant GST-tagged SIRT2 using KI179 as substrate at 50 uM preincubated for 5 mins followed by enzyme addition measured after 1 hr by fluorescence assay relative to control
T6 sequence (whole entry): T1 sequence (Q8IXJ6 whole entry)
How it was run: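 Recombinant GST-SIRT2, Fluor de Lys assay in SIRT assay buffer. Acetylated peptide KI179 at 0.7 Km (Km 198 µM) and NAD+ at 0.9 Km (reported Km 547 µM). Buffer, substrate, NAD+ and compound in DMSO preincubated 5 min at room temperature. Enzyme added to start; 1 h at 37 °C. Developer with 2 mM nicotinamide added; 45 min at 37 °C; fluorescence read. Mean ± SD, ≥3 experiments.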

MCF7 [14] = experiment: Growth inhibition of human MCF7 cells up to 200 uM after 72 hrs by sulforhodamine B assay
A549 [15] = experiment: Growth inhibition of human A549 cells up to 200 uM after 48 hrs by sulforhodamine B assay; format: functional, cell-based
A549 [16] = experiment: Growth inhibition of human A549 cells at >= 50 uM after 48 hrs by sulforhodamine B assay; format: functional, cell-based
MCF7 [17] = experiment: Cytotoxicity against human MCF7 cells assessed as cell death at 100 uM after 18 hrs by propidium iodide staining-based FACS flow cytometric analysis; format: functional
MCF7 [18] = experiment: Cell cycle arrest in human MCF7 cells assessed as accumulation at S phase at 100 uM after 18 hrs by propidium iodide staining-based FACS flow cytometric analysis (reference value: 12.6%); format: functional
A549 [19] = experiment: Cytotoxicity against human A549 cells assessed as cell death at 100 uM after 18 hrs by propidium iodide staining-based FACS flow cytometric analysis; format: functional
MCF7 [20] = experiment: Growth inhibition of human MCF7 cells at >= 50 uM after 72 hrs by sulforhodamine B assay
MCF7 [21] = experiment: Cell cycle arrest in human MCF7 cells assessed as accumulation at G1 phase at 100 uM after 18 hrs by propidium iodide staining-based FACS flow cytometric analysis (reference value: 67.6%); format: functional
MCF7 [22] = experiment: Cell cycle arrest in human MCF7 cells assessed as accumulation at G2 phase at 100 uM after 18 hrs by propidium iodide staining-based FACS flow cytometric analysis (reference value: 14.7%); format: functional
A549 [23] = experiment: Cell cycle arrest in human A549 cells assessed as accumulation at G1 phase at 100 uM after 18 hrs by propidium iodide staining-based FACS flow cytometric analysis (reference value: 62.3%); format: functional
A549 [24] = experiment: Cell cycle arrest in human A549 cells assessed as accumulation at G2 phase at 100 uM after 18 hrs by propidium iodide staining-based FACS flow cytometric analysis (reference value: 19.4%); format: functional
A549 [25] = experiment: Cell cycle arrest in human A549 cells assessed as accumulation at S phase at 100 uM after 18 hrs by propidium iodide staining-based FACS flow cytometric analysis (reference value: 17.8%); format: functional

IC50 [1] [µM]	inhibition [4]	inhibition [6]	inhibition [10] [%]	IC50 [11] [µM]	inhibition [12]	inhibition [13] [%]	Compound	Activity (MCF7 [2])	Activity (MCF7 [3])	Activity [7]	Activity [8]	further results
1.8	Active	Active	99	0.24	Active	96	CC(=S)NCCCC[C@H](NC(=O)[C@@H]1C[C@@H](O)CN1C(=O)OCc1ccccc1)C(=O)NCC(=O)c1ccccc1	inactive	inactive	Non-toxic	Non-toxic	IC50 [5]: 3.89 µM; inhibition [9]: 90%; growth inhibition (GI) (MCF7 [14]): inactive; growth inhibition (GI) (A549 [15]): inactive
25.8	Active	Active	88	5.98	Active	66	COc1ccc2[nH]cc(CCNC(=O)[C@H](CCCCNC(C)=S)NC(=O)OCc3ccccc3)c2c1	inactive	inactive	Non-toxic	Non-toxic	growth inhibition (GI) (A549 [16]): Active; Activity (MCF7 [17]): inactive; Activity (MCF7 [18]): 5.7%; Activity (A549 [19]): inactive; growth inhibition (GI) (MCF7 [20]): Active; Activity (MCF7 [21]): 77.4%; Activity (MCF7 [22]): 13.2%; Activity (A549 [23]): 85.7%; Activity (A549 [24]): 9.9%; Activity (A549 [25]): 3%
